# ChEMBL document CHEMBL5500386, “Design, synthesis and bioactivity evaluation of 4-hydroxycoumarin derivatives as potential anti-inflammatory agents against acute lung injury and colitis” (Eur J Med Chem, 2024)
# Activity calls are given as the source filed them. The calls are words filed in the database; no cut-off is given here.
# What was measured:
# J774.A1 [1] = assay: Antiinflammatory activity in LPS-induced mouse J774.a1 cells assessed as inhibition of IL-6 production at 10 uM pretreated for 2 hrs followed by LPS stimulation and measured after 30 mins by ELISA relative to control; type: functional; conditions: time 2.5 hrs
# Summary of the method: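 J774A.1 cells (DMEM, 10 % FBS, 37 °C) treated with 10 μM compound or 4-HC for 2 h, then LPS. After 30 min, IL-6 in medium measured by ELISA. Result is % inhibition, mean ± SEM of three independent experiments.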
# J774.A1 [2] = assay: Cytotoxicity against mouse J774.A1 cells assessed as reduction in cell viability at 10 uM measured after 24 hrs by MTT assay; type: toxicity, cell-based; conditions: j774.a1, 24 h
# Summary of the method: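 J774A.1 cells seeded and incubated 24 h, then exposed to 10 μM compound for 24 h. MTT (5.0 mg/mL) added as 10 % for 4 h, formazan dissolved in DMSO with 30 min shaking, absorbance read at 490 nm. Expressed as % of control.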
# Mus musculus = assay: Protection against LPS-induced C57BL/6 mouse model of acute lung injury assessed as reduction in IL-6 level in serum at 20 mg/kg, po administered 3 times for every 12 hrs followed by LPS stimulation at 5 mg/kg and measured after 6 hrs by ELISA; type: functional, organism-based; conditions: time 30.0 hrs
# Summary of the method: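 C57BL/6 mice, 6 per group. Gavaged at 20 mg/kg three times at 12 h intervals; controls received saline, and dexamethasone 20 mg/kg served as reference. After the last dose, LPS 5 mg/kg given intratracheally. At 6 h, blood collected for serum IL-6 by ELISA. Left lung lavaged with 3 × 200 μL saline, and BALF assayed for IL-6, total protein and neutrophil count. Mean ± SEM, n = 6.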
Compound,inhibition (J774.A1 [1]),inhibition at 10 µM (J774.A1 [1]) [%],also measured
O=c1cc(OCCCNCCc2cccs2)c2ccccc2o1,inactive,,
O=c1cc(OCCCNCCCN2CCCC2)c2ccccc2o1,,54.4,
O=c1cc(OCCCN2CCN(CCO)CC2)c2ccccc2o1,,51.3,Activity (J774.A1 [2]): Non-Toxic
COCCN1CCN(CCOc2cc(=O)oc3ccccc23)CC1,inactive,,
CCN1CCN(CCOc2cc(=O)oc3ccccc23)CC1,,18.1,
O=c1cc(O)c2ccccc2o1 [4-HYDROXYCOUMARINS],,17.3,
CC(=O)N1CCN(CCCOc2cc(=O)oc3ccccc23)CC1,,42.3,Activity (J774.A1 [2]): Non-Toxic
COc1cccc(COc2cc(=O)oc3ccccc23)c1,,50.4,
O=c1cc(OCCCNCCCN2CCOCC2)c2ccccc2o1,inactive,,
O=c1cc(OCCN2CCN(C3CC3)CC2)c2ccccc2o1,inactive,,
O=c1cc(OCCN2CCN(CCO)CC2)c2ccccc2o1,,48.8,
CC1CCCN(CCCOc2cc(=O)oc3ccccc23)C1 (centres undefined),inactive,,
O=c1cc(OCC2CO2)c2ccccc2o1 (centres undefined),inactive,,
O=c1cc(OCCOCCN2CCNCC2)c2ccccc2o1,,50.1,Activity (J774.A1 [2]): Non-Toxic
O=c1cc(OCCN2CCOCC2)c2ccccc2o1,,17.5,
COCCN1CCN(CCCOc2cc(=O)oc3ccccc23)CC1,inactive,,
CC1CCCN(CCOc2cc(=O)oc3ccccc23)C1 (centres undefined),,48.8,
C[C@@H]1C[C@H]2[C@@H]3CCC4=CC(=O)C=C[C@]4(C)[C@@]3(F)[C@@H](O)C[C@]2(C)[C@@]1(O)C(=O)CO,,,Activity (Mus musculus): Active
O=c1cc(OCCNCCCN2CCOCC2)c2ccccc2o1,,21.8,
CCN1CCN(CCCOc2cc(=O)oc3ccccc23)CC1,,30.1,
CN(C)CCCOc1cc(=O)oc2ccccc12,inactive,,
O=c1cc(OCCCCN2CCOCC2)c2ccccc2o1,inactive,,
O=c1cc(OCc2cccc(F)c2)c2ccccc2o1,,4.36,
O=c1cc(OCCCN2CCCC2)c2ccccc2o1,,39,
O=c1cc(OCCNCCc2cccs2)c2ccccc2o1,,34.7,
Cc1cc(C)cc(COc2cc(=O)oc3ccccc23)c1,,17.5,
